Results collected from several papers.
Route: oral

| Compound | test system | conditions | Tmax [h] |
| --- | --- | --- | --- |
| CCc1nc2c(C)cc(N3CCN(CC(=O)N4CC(O)C4)CC3)cn2c1N(C)c1nc(-c2ccc(F)cc2)c(C#N)s1 | human, plasma | 20 mg, fed, healthy volunteers | 1 |
| Cc1nc(NC(=O)N2CCC[C@H]2C(N)=O)sc1-c1ccnc(C(C)(C)C(F)(F)F)c1 | human, plasma | 180 mg, patients | 2.46 |
| NS(=O)(=O)NCCNc1nonc1C(=NO)Nc1ccc(F)c(Br)c1 | human, plasma | 700 mg, multiple doses, twice daily, steady state, patients | 3 |
| CCCOc1ccc([C@H]2CNC(=O)N2c2ccc3[nH]cnc3c2)cc1 | human, plasma | 200 mg, single dose, fed, healthy volunteers | 2 |
| Cn1cc(-c2ccc(S(=O)(=O)[C@@H]3C[C@@H](C(=O)NC4(C#N)CC4)N(C(=O)C4(C(F)(F)F)CC4)C3)c(C(F)(F)F)c2)cn1 | human, plasma | 10 mg, single dose, fasted, healthy volunteers | 4.5 |
| CCOc1cc2ncc(C#N)c(Nc3ccc(OCc4ccccn4)c(Cl)c3)c2cc1NC(=O)/C=C/[C@H]1CCCN1C | human, plasma | 80 mg, single dose | 4.98 |
| COc1ccc(Oc2cc(N(C)CCOc3ccc(CC4SC(=O)NC4=O)cc3)ncn2)cc1 (stereo not drawn) | male human, plasma | 0.5 mg, multiple doses, once daily, steady state | 0.67 |
| c1cnc2ccc(Nc3nc(NC4CC4)c4nc[nH]c4n3)cc2c1 | human, plasma | 400 mg/m², patients | 6.5 |
| CC(C)(Sc1ccncc1-c1ccc(C#N)c2ccccc12)C(=O)O | male human, plasma | 5 mg, single dose, fed, healthy volunteers | 1.25 |
| CC(C)n1cc(C#N)c2cc(-n3cc(C(=O)O)cn3)ccc21 | human, plasma | 25 mg, single dose, fasted, healthy volunteers | 2.3 |
| CCc1nc(C(N)=O)c(Nc2ccc(N3CCC(N4CCN(C)CC4)CC3)c(OC)c2)nc1NC1CCOCC1 | human, plasma | 40 mg, multiple doses, patients | 4.01 |
| CS(=O)(=O)CCC#N | human, plasma | 1000 mg, multiple doses, once daily | 2 |
| C[C@@]1(c2cc(NC(=O)c3ccc(C#N)cn3)ccc2F)C=CSC(N)=N1 | human, plasma | 1 mg, single dose | 0.89 |
| CC(C)[C@](O)(c1ccc2cc(OC(F)F)c(OC(F)F)cc2c1)c1c[nH]nn1 | female human, plasma | 750 mg, single dose | 3 |
| C=CC(=O)N(C)CCOc1c(N)ncnc1-c1cc(F)cc(NC(=O)c2ccc(C3CC3)cc2F)c1C | human, blood | 200 mg, single dose, healthy volunteers | 1.25 |
| Oc1cc(O)c2c(c1)O[C@@H](c1ccc(O)c(O)c1)[C@@H](O)C2 | human, plasma | 10 mg, single dose | 1 |
| COc1ccc([C@@H]2CN(C(=O)[C@@H](O)CO)C[C@@]2(C)[C@@H](C)O)cc1OC1CN(c2ccc(C)cn2)C1 | human, plasma | 30 mg, single dose, healthy volunteers | 3.88 |
| C[C@@H](Nc1cc(F)cc(F)c1)c1cc(C(=O)N(C)C)cc2c(=O)cc(N3CCOCC3)oc12 | human, plasma | 30 mg, single dose, patients | 2 |
| C=CC(=O)N1CCC(Oc2cc3c(Nc4ccc(Cl)c(Cl)c4F)ncnc3cc2OC)CC1 | human, plasma | 16 mg, single dose, fasted | 1.26 |
| COc1cc(N2CCC(N3CCN(C)CC3)CC2)ccc1Nc1ncnc(Nc2ccccc2S(=O)(=O)C(C)C)n1 | human, plasma | 75 mg, multiple doses, patients | 3.32 |
| CC(C)(O)c1ccccc1-c1ccc2[nH]c(/C=C/c3ccc(C(F)(F)F)cc3)nc2c1 | male human, plasma | 120 mg, single dose, fasted | 3 |
